Data from ChEMBL document CHEMBL5236607, “Membrane-Active Cyclic Amphiphilic Peptides: Broad-Spectrum Antibacterial Activity Alone and in Combination with Antibiotics” (J Med Chem, 2022).
Peptide text beside a SMILES is read from it.

What was measured:
[1] = tested on: Pseudomonas aeruginosa; test: Synergistic antibacterial activity against Pseudomonas aeruginosa ATCC […] fractional inhibitory concentration index incubated for 24 hrs in presence of Ciprofloxacin by checkerboard assay; format: functional
[2] = tested on: Klebsiella pneumoniae; test: Synergistic antibacterial activity against Klebsiella pneumoniae ATCC BAA-1705 fractional inhibitory concentration index incubated for 24 hrs in presence of Ciprofloxacin by checkerboard assay; format: functional
Outline: (§1)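 Checkerboard assay in MH broth. Inoculum from an LB overnight culture set to 0.5 McFarland and diluted 1/150. […] Each agent was also titrated alone. Incubation 24 h at 37 °C. FIC = combination MIC/individual MIC; FICI = sum of the FICs. Triplicate.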

[3] = tested on: Pseudomonas aeruginosa; test: Synergistic antibacterial activity against Pseudomonas aeruginosa ATCC […] fractional inhibitory concentration index incubated for 24 hrs in presence of levofloxacin by checkerboard assay; format: functional
[4] = tested on: Staphylococcus aureus; test: Synergistic antibacterial activity against methicillin resistant Staphylococcus aureus ATCC BAA-1556 incubated for 24 hrs in presence of clindamycin by checkerboard assay; format: functional
Outline: (§2)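 Checkerboard assay. Inoculum from an LB overnight culture at 0.5 McFarland, diluted 1/150 in MH media. […] Incubated 37 °C for 24 h. FICI = MIC combination/MIC alone summed over both agents. Triplicate.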

[5] = tested on: Klebsiella pneumoniae; test: Synergistic antibacterial activity against Klebsiella pneumoniae ATCC BAA-1705 assessed as fractional inhibitory concentration index incubated for 24 hrs in presence of tetracycline by checkerboard assay; format: functional; outline: as §1
[6] = tested on: Klebsiella pneumoniae; test: Synergistic antibacterial activity against Klebsiella pneumoniae ATCC BAA-1705 fractional inhibitory concentration incubated for 24 hrs in presence of metronidazole by checkerboard assay; format: functional; outline: as §2
[7] = tested on: Staphylococcus aureus; test: Synergistic antibacterial activity against methicillin resistant Staphylococcus aureus ATCC BAA-1556 assessed as fractional inhibitory concentration incubated for 24 hrs in presence of tetracycline by checkerboard assay; format: functional; outline: as §2
[8] = tested on: Pseudomonas aeruginosa; test: Synergistic antibacterial activity against Pseudomonas aeruginosa ATCC […] fractional inhibitory concentration incubated for 24 hrs in presence of Ciprofloxacin by checkerboard assay; format: functional
[9] = tested on: Staphylococcus aureus; test: Synergistic antibacterial activity against methicillin resistant Staphylococcus aureus ATCC BAA-1556 fractional inhibitory concentration index incubated for 24 hrs in presence of vancomycin by checkerboard assay; format: functional; outline: as §2
[10] = tested on: Klebsiella pneumoniae; test: Synergistic antibacterial activity against Klebsiella pneumoniae ATCC BAA-1705 fractional inhibitory concentration incubated for 24 hrs in presence of levofloxacin by checkerboard assay; format: functional; outline: as §1
[11] = tested on: Klebsiella pneumoniae; test: Synergistic antibacterial activity against Klebsiella pneumoniae ATCC BAA-1705 fractional inhibitory concentration index incubated for 24 hrs in presence of daptomycin by checkerboard assay; format: functional; outline: as §1
[12] = tested on: Staphylococcus aureus; test: Synergistic antibacterial activity against methicillin resistant Staphylococcus aureus ATCC BAA-1556 fractional inhibitory concentration incubated for 24 hrs in presence of metronidazole by checkerboard assay; format: functional; outline: as §2
[13] = tested on: Klebsiella pneumoniae; test: Synergistic antibacterial activity against Klebsiella pneumoniae ATCC BAA-1705 fractional inhibitory concentration incubated for 24 hrs in presence of vancomycin by checkerboard assay; format: functional; outline: as §1
[14] = tested on: Pseudomonas aeruginosa; test: Synergistic antibacterial activity against Pseudomonas aeruginosa ATCC […] fractional inhibitory concentration incubated for 24 hrs in presence of vancomycin by checkerboard assay; format: functional
[15] = tested on: Pseudomonas aeruginosa; test: Synergistic antibacterial activity against Pseudomonas aeruginosa ATCC […] fractional inhibitory concentration incubated for 24 hrs in presence of daptomycin by checkerboard assay; format: functional
[16] = tested on: Staphylococcus aureus; test: Synergistic antibacterial activity against methicillin resistant Staphylococcus aureus ATCC BAA-1556 assessed as fractional inhibitory concentration index incubated for 24 hrs in presence of tetracycline by checkerboard assay; format: functional; outline: as §2
[17] = tested on: Escherichia coli; test: Synergistic antibacterial activity against Escherichia coli ATCC 25922 assessed as fractional inhibitory concentration index incubated for 24 hrs in presence of tetracycline by checkerboard assay; format: functional; outline: as §1
[18] = tested on: Klebsiella pneumoniae; test: Synergistic antibacterial activity against Klebsiella pneumoniae ATCC BAA-1705 fractional inhibitory concentration incubated for 24 hrs in presence of Ciprofloxacin by checkerboard assay; format: functional; outline: as §1
[19] = tested on: Staphylococcus aureus; test: Synergistic antibacterial activity against methicillin resistant Staphylococcus aureus ATCC BAA-1556 incubated for 24 hrs in presence of tobramycin by checkerboard assay; format: functional; outline: as §2
[20] = tested on: Klebsiella pneumoniae; test: Synergistic antibacterial activity against Klebsiella pneumoniae ATCC BAA-1705 fractional inhibitory concentration incubated for 24 hrs in presence of kanamycin by checkerboard assay; format: functional; outline: as §1
[21] = tested on: Escherichia coli; test: Synergistic antibacterial activity against Escherichia coli ATCC 25922 fractional inhibitory concentration index incubated for 24 hrs in presence of polymyxin B by checkerboard assay; format: functional; outline: as §1
[22] = tested on: Klebsiella pneumoniae; test: Synergistic antibacterial activity against Klebsiella pneumoniae ATCC BAA-1705 incubated for 24 hrs in presence of polymyxin B by checkerboard assay; format: functional
[23] = tested on: Escherichia coli; test: Synergistic antibacterial activity against Escherichia coli ATCC 25922 fractional inhibitory concentration index incubated for 24 hrs in presence of levofloxacin by checkerboard assay; format: functional; outline: as §1
[24] = tested on: Klebsiella pneumoniae; test: Synergistic antibacterial activity against Klebsiella pneumoniae ATCC BAA-1705 assessed as fractional inhibitory concentration incubated for 24 hrs in presence of tobramycin by checkerboard assay; format: functional; outline: as §1
[25] = tested on: Staphylococcus aureus; test: Synergistic antibacterial activity against methicillin resistant Staphylococcus aureus ATCC BAA-1556 incubated for 24 hrs in presence of vancomycin by checkerboard assay; format: functional; outline: as §2
[26] = tested on: Escherichia coli; test: Synergistic antibacterial activity against Escherichia coli ATCC 25922 fractional inhibitory concentration incubated for 24 hrs in presence of kanamycin by checkerboard assay; format: functional; outline: as §1
[27] = tested on: Staphylococcus aureus; test: Bactericidal activity against methicillin resistant Staphylococcus aureus assessed as reduction in bacterial cells at 4 times MIC after 2 hrs by time kill assay; format: functional; design: scale not given: the % may be the effect or the level left
Outline: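 Time-kill in Müller–Hinton media. […] Aliquots taken at 0–24 h, serially diluted and plated on MH agar. CFU counted after 24 h at 37 °C. Two independent experiments in triplicate.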

[28] = tested on: Pseudomonas aeruginosa; test: Synergistic antibacterial activity against Pseudomonas aeruginosa ATCC […] assessed as fractional inhibitory concentration incubated for 24 hrs in presence of clindamycin by checkerboard assay; format: functional
[29] = tested on: Pseudomonas aeruginosa; test: Synergistic antibacterial activity against Pseudomonas aeruginosa ATCC […] assessed as fractional inhibitory concentration index incubated for 24 hrs in presence of tetracycline by checkerboard assay; format: functional
[30] = tested on: Pseudomonas aeruginosa; test: Synergistic antibacterial activity against Pseudomonas aeruginosa ATCC […] fractional inhibitory concentration incubated for 24 hrs in presence of levofloxacin by checkerboard assay; format: functional
[31] = tested on: Staphylococcus aureus; test: Synergistic antibacterial activity against methicillin resistant Staphylococcus aureus ATCC BAA-1556 fractional inhibitory concentration index incubated for 24 hrs in presence of Ciprofloxacin by checkerboard assay; format: functional; outline: as §2
[32] = Therapeutic index, ratio of HC50 for human RBC to MIC for methicillin resistant Staphylococcus aureus ATCC BAA-1556
Outline: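 Human RBCs washed in PBS pH 7.4 and mixed 1:1 with two-fold peptide dilutions (4% v/v suspension), 2 h at 37 °C. Hemoglobin in supernatant read at 567 nm against PBS (0%) and 1% Triton X-100 (100%). HC50 is the concentration giving 50% hemolysis. Index is HC50 divided by MIC against MRSA.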

[33] = tested on: Escherichia coli; test: Synergistic antibacterial activity against Escherichia coli ATCC 25922 incubated for 24 hrs in presence of polymyxin B by checkerboard assay; format: functional; outline: as §1
[34] = tested on: Escherichia coli; test: Synergistic antibacterial activity against Escherichia coli ATCC 25922 assessed as fractional inhibitory concentration index incubated for 24 hrs in presence of tobramycin by checkerboard assay; format: functional; outline: as §1

Row | Compound | fractional inhibitory concentration index (FICI) [1] | fractional inhibitory concentration index (FICI) [2] | fractional inhibitory concentration index (FICI) [3] | MIC [4] | fractional inhibitory concentration index (FICI) [5] | FIC [6] | FIC [7] | FIC [8] | fractional inhibitory concentration index (FICI) [9] | FIC [10] | fractional inhibitory concentration index (FICI) [11] | FIC [12] | FIC [13] | FIC [14] | FIC [15] | fractional inhibitory concentration index (FICI) [16] | fractional inhibitory concentration index (FICI) [17] | FIC [18] | MIC [19] | FIC [20] | other results
1 | N=C(N)NCCC[C@@H]1NC(=O)[C@H](CCCNC(=N)N)NC(=O)[C@H](CCCNC(=N)N)NC(=O)[C@H](Cc2c[nH]c3ccccc23)NC(=O)[C@H](Cc2c[nH]c3ccccc23)NC(=O)[C@H](Cc2c[nH]c3ccccc23)NC(=O)[C@H](Cc2c[nH]c3ccccc23)NC(=O)[C@H](CCCNC(=N)N)NC(=O)[C@H](CCCNC(=N)N)NC1=O | 0.5 | 0.313 | 0.375 | 0.0312 µg/mL | 0.375 | 0.0313 | 0.25 | 0.25 | 0.75 | 0.125 | 0.516 | 0.063 | 0.0625 | 0.063 | 0.063 | 0.5 | 0.375 | 0.0625 | 0.125 µg/mL | 0.125 | fractional inhibitory concentration index (FICI) [21]: 0.375; MIC [22]: 0.125 µg/mL; fractional inhibitory concentration index (FICI) [23]: 0.375; FIC [24]: 0.125; MIC [25]: 0.5 µg/mL; FIC [26]: 0.25; Activity [27]: 100%; FIC [28]: 0.016; fractional inhibitory concentration index (FICI) [29]: 0.375; FIC [30]: 0.125; fractional inhibitory concentration index (FICI) [31]: 0.625; TI [32]: 85; MIC [33]: 0.25 µg/mL; fractional inhibitory concentration index (FICI) [34]: 0.5
2 | N=C(N)NCCC[C@@H]1NC(=O)[C@H](CCCNC(=N)N)NC(=O)[C@H](CCCNC(=N)N)NC(=O)[C@H](CCCNC(=N)N)NC(=O)[C@H](Cc2c[nH]c3ccccc23)NC(=O)[C@H](Cc2c[nH]c3ccccc23)NC(=O)[C@H](Cc2c[nH]c3ccccc23)NC(=O)[C@H](Cc2c[nH]c3ccccc23)NC(=O)[C@H](CCCNC(=N)N)NC(=O)[C@H](CCCNC(=N)N)NC1=O (cyclo(RRRRRRWWWW)) | 0.5 | 0.313 | 0.375 | 0.031 µg/mL | 0.375 | 0.063 | 0.25 | 0.25 | 0.5 | 0.125 | 0.375 | 0.063 | 0.0625 | 0.0313 | 0.0156 | 0.5 | 0.313 | 0.0625 | 0.0625 µg/mL | 0.25 | fractional inhibitory concentration index (FICI) [21]: 0.313; MIC [22]: 0.031 µg/mL; fractional inhibitory concentration index (FICI) [23]: 0.375; FIC [24]: 0.25; MIC [25]: 0.25 µg/mL; FIC [26]: 0.125; FIC [28]: 0.016; fractional inhibitory concentration index (FICI) [29]: 0.5; FIC [30]: 0.125; fractional inhibitory concentration index (FICI) [31]: 0.75; TI [32]: 33.1; MIC [33]: 0.125 µg/mL
